Assay results as given in ChEMBL document CHEMBL5653631, “A Potent and Selective ULK1 Inhibitor Suppresses Autophagy and Sensitizes Cancer Cells to Nutrient Stress” (iScience, 2018).
Values belong to the molecule of their own block, whether it stands above or below them.

Legend:
[1] = biological target: Dual specificity protein kinase CLK2 (Homo sapiens) (UniProt P49760); experiment: Inhibition of human recombinant CLK2 at 500 nM in presence of ATP by radiometric assay relative to control
[2] = biological target: T1, Activin receptor type-1B (Homo sapiens) (UniProt P36896); experiment: Inhibition of human recombinant ALK4 at 500 nM related to control ULK1
T1 sequence (whole entry): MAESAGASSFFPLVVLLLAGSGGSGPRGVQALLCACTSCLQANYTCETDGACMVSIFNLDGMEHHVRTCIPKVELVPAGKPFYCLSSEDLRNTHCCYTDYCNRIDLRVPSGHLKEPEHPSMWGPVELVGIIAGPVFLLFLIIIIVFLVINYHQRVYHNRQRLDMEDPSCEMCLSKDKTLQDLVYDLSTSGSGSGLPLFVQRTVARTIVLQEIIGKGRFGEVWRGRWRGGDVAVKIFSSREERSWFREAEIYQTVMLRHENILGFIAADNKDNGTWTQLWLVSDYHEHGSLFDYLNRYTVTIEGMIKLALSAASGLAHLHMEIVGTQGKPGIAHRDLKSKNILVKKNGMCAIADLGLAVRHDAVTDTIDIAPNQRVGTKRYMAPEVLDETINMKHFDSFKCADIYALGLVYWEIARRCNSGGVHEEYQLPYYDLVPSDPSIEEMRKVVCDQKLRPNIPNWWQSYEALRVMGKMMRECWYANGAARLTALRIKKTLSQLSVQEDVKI
Procedure, shortened: (§1)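 Panel of 327 recombinant human kinases, each assayed in vitro by radiometric activity assay in duplicate at a single inhibitor concentration per compound, chosen with reference to its ULK1 inhibition. Activity remaining was expressed as percent of vehicle control, and percent inhibition was calculated as 100 minus percent activity remaining.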

[3] = biological target: Angiopoietin-1 receptor (Homo sapiens) (UniProt Q02763); experiment: Inhibition of human recombinant Tie2 at 500 nM in presence of ATP by radiometric assay relative to control
Chain of Angiopoietin-1 receptor (Homo sapiens) (Q02763 whole entry): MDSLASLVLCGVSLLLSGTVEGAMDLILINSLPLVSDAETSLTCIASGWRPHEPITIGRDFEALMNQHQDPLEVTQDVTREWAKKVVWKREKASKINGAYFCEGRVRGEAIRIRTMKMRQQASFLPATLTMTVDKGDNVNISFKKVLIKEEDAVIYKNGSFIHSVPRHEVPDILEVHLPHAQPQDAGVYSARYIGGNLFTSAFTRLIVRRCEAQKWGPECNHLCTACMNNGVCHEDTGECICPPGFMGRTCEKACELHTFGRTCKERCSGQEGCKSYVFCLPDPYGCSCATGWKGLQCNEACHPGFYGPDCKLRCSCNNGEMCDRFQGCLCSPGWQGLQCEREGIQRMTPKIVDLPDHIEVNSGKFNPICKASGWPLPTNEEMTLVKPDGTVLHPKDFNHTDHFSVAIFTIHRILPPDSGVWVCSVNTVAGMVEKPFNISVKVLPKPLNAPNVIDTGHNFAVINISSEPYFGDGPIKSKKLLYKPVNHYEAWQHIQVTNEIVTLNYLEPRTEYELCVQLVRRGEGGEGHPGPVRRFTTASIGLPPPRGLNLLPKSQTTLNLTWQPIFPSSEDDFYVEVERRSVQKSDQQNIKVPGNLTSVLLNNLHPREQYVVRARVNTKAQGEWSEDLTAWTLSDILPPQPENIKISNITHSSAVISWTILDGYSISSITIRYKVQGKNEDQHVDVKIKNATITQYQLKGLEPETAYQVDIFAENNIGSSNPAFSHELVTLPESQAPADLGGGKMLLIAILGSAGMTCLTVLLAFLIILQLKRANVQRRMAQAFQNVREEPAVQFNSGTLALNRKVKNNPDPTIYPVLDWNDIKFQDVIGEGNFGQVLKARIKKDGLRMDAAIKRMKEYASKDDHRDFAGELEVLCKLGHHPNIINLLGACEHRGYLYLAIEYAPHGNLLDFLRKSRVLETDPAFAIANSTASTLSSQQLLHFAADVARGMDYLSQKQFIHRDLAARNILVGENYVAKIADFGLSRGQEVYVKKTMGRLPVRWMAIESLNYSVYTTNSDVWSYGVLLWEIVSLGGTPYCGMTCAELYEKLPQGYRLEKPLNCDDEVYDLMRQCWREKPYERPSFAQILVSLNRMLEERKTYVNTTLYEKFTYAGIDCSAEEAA

[4] = biological target: Cyclin-dependent kinase 9 (Homo sapiens) (UniProt P50750); experiment: Inhibition of human recombinant CDK9 at 500 nM related to control ULK1
Chain of Cyclin-dependent kinase 9 (Homo sapiens) (P50750 whole entry): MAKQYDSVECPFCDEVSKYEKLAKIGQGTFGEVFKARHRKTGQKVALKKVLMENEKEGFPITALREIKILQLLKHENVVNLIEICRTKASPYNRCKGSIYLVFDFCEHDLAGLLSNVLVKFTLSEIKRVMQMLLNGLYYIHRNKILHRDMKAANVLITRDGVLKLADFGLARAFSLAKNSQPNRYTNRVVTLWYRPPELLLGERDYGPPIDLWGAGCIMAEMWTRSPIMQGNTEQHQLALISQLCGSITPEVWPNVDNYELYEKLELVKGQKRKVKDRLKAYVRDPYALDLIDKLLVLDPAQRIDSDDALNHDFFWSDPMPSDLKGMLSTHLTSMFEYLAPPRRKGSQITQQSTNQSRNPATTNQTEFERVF

[5] = biological target: Macrophage-stimulating protein receptor (Homo sapiens) (UniProt Q04912); experiment: Inhibition of human recombinant RON at 40 nM in presence of ATP by radiometric assay relative to control
Homo sapiens = species on record: Homo sapiens; experiment: Inhibition of human recombinant ABL at 40 nM in presence of ATP by radiometric assay relative to control
Procedure, shortened: (§2)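 Radiometric activity assays in a panel of 327 human recombinant kinases, each run in duplicate at one inhibitor concentration. Activity remaining is expressed as percent of vehicle control, and percent inhibition is calculated as 100% minus percent activity remaining.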

[6] = biological target: RAC-gamma serine/threonine-protein kinase (Homo sapiens) (UniProt Q9Y243); experiment: Inhibition of human recombinant AKT3 at 40 nM related to control ULK1; procedure, shortened: as §2
Chain of RAC-gamma serine/threonine-protein kinase (Homo sapiens) (Q9Y243 whole entry): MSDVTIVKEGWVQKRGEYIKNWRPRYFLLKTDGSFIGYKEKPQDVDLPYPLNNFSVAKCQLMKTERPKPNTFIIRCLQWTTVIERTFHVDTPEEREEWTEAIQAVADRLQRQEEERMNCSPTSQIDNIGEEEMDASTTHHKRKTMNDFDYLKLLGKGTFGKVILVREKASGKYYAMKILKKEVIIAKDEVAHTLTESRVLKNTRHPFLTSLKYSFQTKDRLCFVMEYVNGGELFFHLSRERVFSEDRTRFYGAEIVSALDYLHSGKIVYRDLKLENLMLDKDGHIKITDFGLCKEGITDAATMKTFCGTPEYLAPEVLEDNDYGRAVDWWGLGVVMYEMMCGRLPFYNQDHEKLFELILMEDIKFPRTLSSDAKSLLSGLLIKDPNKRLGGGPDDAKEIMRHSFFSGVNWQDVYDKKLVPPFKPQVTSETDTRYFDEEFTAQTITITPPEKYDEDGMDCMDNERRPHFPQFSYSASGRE

[7] = biological target: Activin receptor type-1-like (Homo sapiens) (UniProt P37023); experiment: Inhibition of human recombinant ALK1 at 40 nM related to control ULK1; procedure, shortened: as §2
[8] = biological target: T2, Muscle, skeletal receptor tyrosine-protein kinase (Homo sapiens) (UniProt O15146); experiment: Inhibition of human recombinant MUSK at 15 nM in presence of ATP by radiometric assay relative to control
T2 sequence (whole entry): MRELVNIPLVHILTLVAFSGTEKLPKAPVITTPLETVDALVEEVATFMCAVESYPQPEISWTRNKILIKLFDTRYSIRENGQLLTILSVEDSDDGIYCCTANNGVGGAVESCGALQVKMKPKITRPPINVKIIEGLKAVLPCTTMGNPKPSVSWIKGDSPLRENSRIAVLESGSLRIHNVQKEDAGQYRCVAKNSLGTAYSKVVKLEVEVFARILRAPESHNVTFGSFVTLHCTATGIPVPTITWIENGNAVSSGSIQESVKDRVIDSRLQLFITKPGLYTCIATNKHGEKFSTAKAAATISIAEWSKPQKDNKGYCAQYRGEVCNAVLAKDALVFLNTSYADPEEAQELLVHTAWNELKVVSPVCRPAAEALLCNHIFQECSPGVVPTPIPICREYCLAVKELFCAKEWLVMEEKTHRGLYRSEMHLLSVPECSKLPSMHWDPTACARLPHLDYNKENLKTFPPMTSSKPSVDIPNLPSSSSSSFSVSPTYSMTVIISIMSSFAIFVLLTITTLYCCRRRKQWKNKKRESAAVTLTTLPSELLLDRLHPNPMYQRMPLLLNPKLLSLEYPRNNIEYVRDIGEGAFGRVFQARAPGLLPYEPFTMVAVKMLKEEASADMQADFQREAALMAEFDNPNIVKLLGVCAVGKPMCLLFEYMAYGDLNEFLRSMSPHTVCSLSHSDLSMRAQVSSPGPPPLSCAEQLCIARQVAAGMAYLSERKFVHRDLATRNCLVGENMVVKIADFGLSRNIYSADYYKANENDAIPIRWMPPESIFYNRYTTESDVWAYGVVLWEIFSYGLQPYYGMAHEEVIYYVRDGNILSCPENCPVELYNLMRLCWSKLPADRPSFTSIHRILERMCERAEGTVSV

[9] = biological target: Ephrin type-A receptor 5 (Homo sapiens) (UniProt P54756); experiment: Inhibition of human recombinant EphA5 at 15 nM related to control ULK1
Chain of Ephrin type-A receptor 5 (Homo sapiens) (P54756 whole entry): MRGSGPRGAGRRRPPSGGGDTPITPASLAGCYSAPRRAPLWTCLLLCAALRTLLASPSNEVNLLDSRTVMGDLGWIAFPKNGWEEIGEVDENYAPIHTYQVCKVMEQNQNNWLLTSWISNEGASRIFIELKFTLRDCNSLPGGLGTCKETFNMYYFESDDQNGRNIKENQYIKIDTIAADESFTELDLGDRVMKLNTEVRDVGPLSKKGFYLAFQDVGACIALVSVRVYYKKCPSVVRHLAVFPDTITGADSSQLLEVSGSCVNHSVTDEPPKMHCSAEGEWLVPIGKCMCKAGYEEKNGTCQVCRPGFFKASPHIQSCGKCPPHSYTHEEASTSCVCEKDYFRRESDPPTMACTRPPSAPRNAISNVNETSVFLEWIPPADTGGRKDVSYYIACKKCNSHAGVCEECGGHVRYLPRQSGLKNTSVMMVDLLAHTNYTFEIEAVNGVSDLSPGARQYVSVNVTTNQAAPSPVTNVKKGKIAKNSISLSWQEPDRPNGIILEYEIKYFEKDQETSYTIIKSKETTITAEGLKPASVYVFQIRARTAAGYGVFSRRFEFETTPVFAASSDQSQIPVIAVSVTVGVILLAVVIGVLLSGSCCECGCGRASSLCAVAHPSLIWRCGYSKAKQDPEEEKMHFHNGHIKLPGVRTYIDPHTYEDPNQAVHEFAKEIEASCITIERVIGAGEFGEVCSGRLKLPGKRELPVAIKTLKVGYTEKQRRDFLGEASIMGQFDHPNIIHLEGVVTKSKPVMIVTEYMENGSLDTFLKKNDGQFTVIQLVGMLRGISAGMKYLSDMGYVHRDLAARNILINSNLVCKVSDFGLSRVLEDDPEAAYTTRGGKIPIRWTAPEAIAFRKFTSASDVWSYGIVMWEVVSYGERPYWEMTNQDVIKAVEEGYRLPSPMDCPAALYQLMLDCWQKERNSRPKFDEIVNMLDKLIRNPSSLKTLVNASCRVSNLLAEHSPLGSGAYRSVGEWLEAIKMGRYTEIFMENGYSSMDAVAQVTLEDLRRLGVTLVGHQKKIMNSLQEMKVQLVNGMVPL

[10] = biological target: Homeodomain-interacting protein kinase 2 (Homo sapiens) (UniProt Q9H2X6); experiment: Inhibition of human recombinant HIPK2 at 15 nM in presence of ATP by radiometric assay relative to control
Chain of Homeodomain-interacting protein kinase 2 (Homo sapiens) (Q9H2X6 whole entry, looked up): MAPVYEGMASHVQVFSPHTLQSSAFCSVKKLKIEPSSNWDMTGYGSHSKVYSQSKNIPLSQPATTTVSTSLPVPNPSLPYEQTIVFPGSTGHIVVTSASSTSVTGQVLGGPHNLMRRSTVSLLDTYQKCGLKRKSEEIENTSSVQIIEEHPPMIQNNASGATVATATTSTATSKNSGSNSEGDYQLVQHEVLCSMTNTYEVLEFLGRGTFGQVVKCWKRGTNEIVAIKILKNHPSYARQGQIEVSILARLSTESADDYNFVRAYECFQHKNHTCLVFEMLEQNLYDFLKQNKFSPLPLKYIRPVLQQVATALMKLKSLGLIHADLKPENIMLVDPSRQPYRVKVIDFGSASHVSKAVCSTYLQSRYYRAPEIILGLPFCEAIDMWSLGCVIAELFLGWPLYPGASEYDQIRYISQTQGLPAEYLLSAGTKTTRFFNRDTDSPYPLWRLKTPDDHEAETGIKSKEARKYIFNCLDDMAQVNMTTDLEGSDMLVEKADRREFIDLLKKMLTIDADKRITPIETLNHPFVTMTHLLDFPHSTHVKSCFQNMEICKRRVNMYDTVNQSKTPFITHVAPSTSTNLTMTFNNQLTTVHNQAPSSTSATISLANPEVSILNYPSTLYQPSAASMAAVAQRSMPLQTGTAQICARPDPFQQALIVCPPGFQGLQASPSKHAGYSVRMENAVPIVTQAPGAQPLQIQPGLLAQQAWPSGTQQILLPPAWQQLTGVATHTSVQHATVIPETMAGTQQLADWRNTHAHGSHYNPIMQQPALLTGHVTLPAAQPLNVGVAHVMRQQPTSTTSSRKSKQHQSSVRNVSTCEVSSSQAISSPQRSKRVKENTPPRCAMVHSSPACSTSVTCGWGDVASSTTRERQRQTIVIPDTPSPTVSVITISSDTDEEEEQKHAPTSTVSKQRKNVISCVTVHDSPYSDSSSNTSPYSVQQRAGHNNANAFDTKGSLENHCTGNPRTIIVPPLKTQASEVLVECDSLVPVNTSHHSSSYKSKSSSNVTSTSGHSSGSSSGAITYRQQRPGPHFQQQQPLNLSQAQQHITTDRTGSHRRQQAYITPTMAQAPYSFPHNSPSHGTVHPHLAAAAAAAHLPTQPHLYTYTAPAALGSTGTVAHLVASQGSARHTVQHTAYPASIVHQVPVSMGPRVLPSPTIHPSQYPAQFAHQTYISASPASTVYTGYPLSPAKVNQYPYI

[11] = biological target: T3, Aurora kinase A (Homo sapiens) (UniProt O14965); experiment: Inhibition of human recombinant AurA at 15 nM in presence of ATP by radiometric assay relative to control; procedure, shortened: as §1
T3 sequence (whole entry): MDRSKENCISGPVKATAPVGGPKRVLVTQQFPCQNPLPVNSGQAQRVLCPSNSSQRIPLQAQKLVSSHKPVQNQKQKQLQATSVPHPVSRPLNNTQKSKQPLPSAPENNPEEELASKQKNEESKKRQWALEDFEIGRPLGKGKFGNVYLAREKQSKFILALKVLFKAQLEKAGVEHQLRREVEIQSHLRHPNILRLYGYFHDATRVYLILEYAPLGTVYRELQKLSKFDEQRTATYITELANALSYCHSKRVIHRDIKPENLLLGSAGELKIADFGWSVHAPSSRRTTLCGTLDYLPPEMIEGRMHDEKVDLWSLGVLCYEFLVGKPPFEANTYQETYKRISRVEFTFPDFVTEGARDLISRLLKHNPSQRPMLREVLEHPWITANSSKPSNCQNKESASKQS

Chain of Dual specificity protein kinase CLK2 (Homo sapiens) (P49760 whole entry, looked up): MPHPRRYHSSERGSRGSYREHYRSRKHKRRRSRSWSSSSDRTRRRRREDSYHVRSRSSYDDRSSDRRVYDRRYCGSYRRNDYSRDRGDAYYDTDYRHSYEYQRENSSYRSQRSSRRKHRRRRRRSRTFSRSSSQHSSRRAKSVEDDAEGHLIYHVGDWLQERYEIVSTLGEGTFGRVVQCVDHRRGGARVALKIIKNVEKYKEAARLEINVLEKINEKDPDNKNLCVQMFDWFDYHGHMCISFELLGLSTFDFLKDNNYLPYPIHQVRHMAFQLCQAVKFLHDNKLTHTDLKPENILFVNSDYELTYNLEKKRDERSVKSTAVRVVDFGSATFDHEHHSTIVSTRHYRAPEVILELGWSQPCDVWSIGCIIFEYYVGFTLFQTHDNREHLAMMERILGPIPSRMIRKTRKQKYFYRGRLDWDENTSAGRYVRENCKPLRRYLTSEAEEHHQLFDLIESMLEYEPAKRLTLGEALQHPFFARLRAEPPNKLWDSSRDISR

- inhibition [1]: 7%
- fold change (FC) [2]: 0.2
- inhibition [3]: 23%
- fold change (FC) [4]: 0.04
SMILES: CNC(=O)c1ccccc1Oc1nc(Nc2cc(OC)c(OC)c(OC)c2)ncc1Br

- inhibition [5]: 0%
- inhibition (Homo sapiens): 12%
- fold change (FC) [6]: 0.03
- fold change (FC) [7]: 0.01
SMILES: O=C(N[C@@H](C1CC1)C(F)(F)F)c1cc(-c2cnn3cc(-c4ccc(F)cc4)cnc23)cs1

- inhibition [8]: 0%
- fold change (FC) [9]: 0
- inhibition [10]: 3%
- inhibition [11]: 13%
SMILES: CC(C)[C@H](NC(=O)c1cc(-c2cnn3cc(-c4ccc(OCCN5CCCCC5)cc4)cnc23)cs1)C(F)(F)F
